Measured values taken from ChEMBL document CHEMBL4118024, “Tannins and Tannin-Related Derivatives Enhance the (Pseudo-)Halogenating Activity of Lactoperoxidase” (J Nat Prod, 2017).

Tests used:
Settings in all cases: Bos taurus; call rule not given here
[1] = system: O=C(O[C@@H]1Cc2c(O)cc(O)cc2O[C@@H]1c1cc(O)c(O)c(O)c1)c1cc(O)c(O)c(O)c1; assay: (§1) Induction of H2O2-inactivated bovine milk lactoperoxidase pseudo-halogenating activity assessed as increase in hypothiocyanate formation by measuring substrate Km using thiocyanate as substrate by Lineweaver-Burk plot
Procedure, shortened: (§2)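 Bovine milk LPO, lyophilized (about 80% purity), 5 nM final, in PBS (10 mM, pH 7.4) at 37 °C with 2 mM SCN−, 50 μM TNB and 80 μM H2O2. Compounds from 5 or 10 mM DMSO stocks, final 0.01–500 μM. −OSCN formation followed at 412 nm as TNB conversion to DTNB in a plate reader. KM, Vmax, kcat and specificity constant from Lineweaver–Burk plots. Mean ± SD, n = 3.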

[2] = system: Oc1cc(O)c2c(c1)O[C@H](c1ccc(O)c(O)c1)[C@H](O)[C@H]2c1c(O)cc(O)c2c1O[C@H](c1ccc(O)c(O)c1)[C@H](O)[C@H]2c1c(O)cc(O)c2c1O[C@H](c1ccc(O)c(O)c1)[C@H](O)C2; assay: as §1; procedure, shortened: as §2
[3] = system: O=C(OC[C@H]1O[C@@H](OC(=O)c2cc(O)c(O)c(O)c2)[C@H](O)[C@@H](OC(=O)c2cc(O)c(O)c(O)c2)[C@@H]1O)c1cc(O)c(O)c(O)c1; assay: as §1; procedure, shortened: as §2
[4] = system: O=C1O[C@@H]2[C@@H](OC(=O)c3cc(O)c(O)c(O)c3-c3c1cc(O)c(O)c3O)[C@H](O)O[C@@H]1COC(=O)c3cc(O)c(O)c(O)c3-c3c(O)c(O)c4oc(=O)c5c(c(O)c(O)c6oc(=O)c3c4c65)-c3c(cc(O)c(O)c3O)C(=O)O[C@@H]21; assay: as §1; procedure, shortened: as §2
[5] = system: Oc1cc(O)c2c(c1)O[C@H](c1cc(O)c(O)c(O)c1)[C@H](O)C2; assay: as §1; procedure, shortened: as §2
[6] = system: O=C(O)c1cc(O)c(O)c(O)c1; assay: as §1; procedure, shortened: as §2
[7] = system: O=C(OC[C@H]1O[C@@H](OC(=O)c2cc(O)c(O)c(O)c2)[C@H](OC(=O)c2cc(O)c(O)c(O)c2)[C@@H](OC(=O)c2cc(O)c(O)c(O)c2)[C@@H]1OC(=O)c1cc(O)c(O)c(O)c1)c1cc(O)c(O)c(O)c1; assay: as §1; procedure, shortened: as §2
[8] = system: Oc1cc(O)c2c(c1)O[C@H](c1ccc(O)c(O)c1)[C@H](O)C2; assay: as §1; procedure, shortened: as §2
[9] = system: O=c1oc2c(O)c(O)cc3c(=O)oc4c(O)c(O)cc1c4c23; assay: as §1; procedure, shortened: as §2
[10] = system: Oc1cc(O)c2c(c1)O[C@@]1(c3ccc(O)c(O)c3)Oc3cc(O)c4c(c3[C@@H]2[C@H]1O)O[C@H](c1ccc(O)c(O)c1)[C@H](O)C4; assay: as §1; procedure, shortened: as §2
[11] = system: COC(=O)c1cc(O)c(O)c(O)c1; assay: as §1; procedure, shortened: as §2
[12] = system: Oc1cc(O)c2c(c1)O[C@H](c1ccc(O)c(O)c1)[C@H](O)[C@H]2c1c(O)cc(O)c2c1O[C@H](c1ccc(O)c(O)c1)[C@H](O)C2; assay: as §1; procedure, shortened: as §2
[13] = system: O=C(/C=C/c1ccc(O)c(O)c1)O[C@@H]1C[C@](O)(C(=O)O)C[C@@H](O)[C@H]1O; assay: as §1; procedure, shortened: as §2
[14] = system: O=C(O[C@@H]1Cc2c(O)cc(O)cc2O[C@@H]1c1cc(O)c(O)c(O)c1)c1cc(O)c(O)c(O)c1; assay: (§3) Induction of H2O2-inactivated bovine milk lactoperoxidase pseudo-halogenating activity assessed as increase in hypothiocyanate formation by measuring substrate Kcat using thiocyanate as substrate by Lineweaver-Burk plot; procedure, shortened: as §2
[15] = system: Oc1cc(O)c2c(c1)O[C@H](c1ccc(O)c(O)c1)[C@H](O)[C@H]2c1c(O)cc(O)c2c1O[C@H](c1ccc(O)c(O)c1)[C@H](O)[C@H]2c1c(O)cc(O)c2c1O[C@H](c1ccc(O)c(O)c1)[C@H](O)C2; assay: as §3; procedure, shortened: as §2
[16] = system: O=C(OC[C@H]1O[C@@H](OC(=O)c2cc(O)c(O)c(O)c2)[C@H](O)[C@@H](OC(=O)c2cc(O)c(O)c(O)c2)[C@@H]1O)c1cc(O)c(O)c(O)c1; assay: as §3; procedure, shortened: as §2
[17] = system: O=C1O[C@@H]2[C@@H](OC(=O)c3cc(O)c(O)c(O)c3-c3c1cc(O)c(O)c3O)[C@H](O)O[C@@H]1COC(=O)c3cc(O)c(O)c(O)c3-c3c(O)c(O)c4oc(=O)c5c(c(O)c(O)c6oc(=O)c3c4c65)-c3c(cc(O)c(O)c3O)C(=O)O[C@@H]21; assay: as §3; procedure, shortened: as §2
[18] = system: Oc1cc(O)c2c(c1)O[C@H](c1cc(O)c(O)c(O)c1)[C@H](O)C2; assay: as §3; procedure, shortened: as §2
[19] = system: O=C(O)c1cc(O)c(O)c(O)c1; assay: as §3; procedure, shortened: as §2
[20] = system: O=C(OC[C@H]1O[C@@H](OC(=O)c2cc(O)c(O)c(O)c2)[C@H](OC(=O)c2cc(O)c(O)c(O)c2)[C@@H](OC(=O)c2cc(O)c(O)c(O)c2)[C@@H]1OC(=O)c1cc(O)c(O)c(O)c1)c1cc(O)c(O)c(O)c1; assay: as §3; procedure, shortened: as §2
[21] = system: Oc1cc(O)c2c(c1)O[C@H](c1ccc(O)c(O)c1)[C@H](O)C2; assay: as §3; procedure, shortened: as §2
[22] = system: O=c1oc2c(O)c(O)cc3c(=O)oc4c(O)c(O)cc1c4c23; assay: as §3; procedure, shortened: as §2
[23] = system: Oc1cc(O)c2c(c1)O[C@@]1(c3ccc(O)c(O)c3)Oc3cc(O)c4c(c3[C@@H]2[C@H]1O)O[C@H](c1ccc(O)c(O)c1)[C@H](O)C4; assay: as §3; procedure, shortened: as §2
[24] = system: COC(=O)c1cc(O)c(O)c(O)c1; assay: as §3; procedure, shortened: as §2
[25] = system: Oc1cc(O)c2c(c1)O[C@H](c1ccc(O)c(O)c1)[C@H](O)[C@H]2c1c(O)cc(O)c2c1O[C@H](c1ccc(O)c(O)c1)[C@H](O)C2; assay: as §3; procedure, shortened: as §2
[26] = system: O=C(/C=C/c1ccc(O)c(O)c1)O[C@@H]1C[C@](O)(C(=O)O)C[C@@H](O)[C@H]1O; assay: as §3; procedure, shortened: as §2
[27] = system: O=C(O[C@@H]1Cc2c(O)cc(O)cc2O[C@@H]1c1cc(O)c(O)c(O)c1)c1cc(O)c(O)c(O)c1; assay: (§4) Induction of H2O2-inactivated bovine milk lactoperoxidase pseudo-halogenating activity assessed as increase in hypothiocyanate formation by measuring ratio of Kcat to Km for substrate using thiocyanate as substrate by Lineweaver-Burk plot; procedure, shortened: as §2
[28] = system: Oc1cc(O)c2c(c1)O[C@H](c1ccc(O)c(O)c1)[C@H](O)[C@H]2c1c(O)cc(O)c2c1O[C@H](c1ccc(O)c(O)c1)[C@H](O)[C@H]2c1c(O)cc(O)c2c1O[C@H](c1ccc(O)c(O)c1)[C@H](O)C2; assay: as §4; procedure, shortened: as §2
[29] = system: O=C(OC[C@H]1O[C@@H](OC(=O)c2cc(O)c(O)c(O)c2)[C@H](O)[C@@H](OC(=O)c2cc(O)c(O)c(O)c2)[C@@H]1O)c1cc(O)c(O)c(O)c1; assay: as §4; procedure, shortened: as §2
[30] = system: O=C1O[C@@H]2[C@@H](OC(=O)c3cc(O)c(O)c(O)c3-c3c1cc(O)c(O)c3O)[C@H](O)O[C@@H]1COC(=O)c3cc(O)c(O)c(O)c3-c3c(O)c(O)c4oc(=O)c5c(c(O)c(O)c6oc(=O)c3c4c65)-c3c(cc(O)c(O)c3O)C(=O)O[C@@H]21; assay: as §4; procedure, shortened: as §2
[31] = system: Oc1cc(O)c2c(c1)O[C@H](c1cc(O)c(O)c(O)c1)[C@H](O)C2; assay: as §4; procedure, shortened: as §2
[32] = system: O=C(O)c1cc(O)c(O)c(O)c1; assay: as §4; procedure, shortened: as §2
[33] = system: Oc1cc(O)c2c(c1)O[C@H](c1ccc(O)c(O)c1)[C@H](O)C2; assay: as §4; procedure, shortened: as §2
[34] = system: O=c1oc2c(O)c(O)cc3c(=O)oc4c(O)c(O)cc1c4c23; assay: as §4; procedure, shortened: as §2
[35] = system: Oc1cc(O)c2c(c1)O[C@@]1(c3ccc(O)c(O)c3)Oc3cc(O)c4c(c3[C@@H]2[C@H]1O)O[C@H](c1ccc(O)c(O)c1)[C@H](O)C4; assay: as §4; procedure, shortened: as §2
[36] = system: COC(=O)c1cc(O)c(O)c(O)c1; assay: as §4; procedure, shortened: as §2
[37] = system: Oc1cc(O)c2c(c1)O[C@H](c1ccc(O)c(O)c1)[C@H](O)[C@H]2c1c(O)cc(O)c2c1O[C@H](c1ccc(O)c(O)c1)[C@H](O)C2; assay: as §4; procedure, shortened: as §2
[38] = system: O=C(/C=C/c1ccc(O)c(O)c1)O[C@@H]1C[C@](O)(C(=O)O)C[C@@H](O)[C@H]1O; assay: as §4; procedure, shortened: as §2

## Lactoperoxidase (Bos taurus) (from UniProt P80025)
[1]
  Km: 0.32 µM
[2]
  Km: 8.41 µM
[3]
  Km: 1.37 µM
[4]
  Km: 10.6 µM
[5]
  Km: 0.32 to 0.81 µM
[6]
  Km: 177 µM
[7]
  Km: Not Active
[8]
  Km: 0.61 µM
[9]
  Km: 0.3 µM
[10]
  Km: 12.7 µM
[11]
  Km: 1.24 µM
[12]
  Km: 0.37 µM
[13]
  Km: 1.26 µM
[14]
  kcat: 13.9 s⁻¹
[15]
  kcat: 6.43 s⁻¹
[16]
  kcat: 63.7 s⁻¹
[17]
  kcat: 11.8 s⁻¹
[18]
  kcat: 13.9 to 43.6 s⁻¹
[19]
  kcat: 30.9 s⁻¹
[20]
  kcat: Not Active
[21]
  kcat: 41.4 s⁻¹
[22]
  kcat: 29.3 s⁻¹
[23]
  kcat: 60 s⁻¹
[24]
  kcat: 80.3 s⁻¹
[25]
  kcat: 4.53 s⁻¹
[26]
  kcat: 60.6 s⁻¹
[27]
  kcat/Km: 43.8 µM⁻¹ s⁻¹
[28]
  kcat/Km: 0.8 µM⁻¹ s⁻¹
[29]
  kcat/Km: 50.3 µM⁻¹ s⁻¹
[30]
  kcat/Km: 1.1 µM⁻¹ s⁻¹
[31]
  kcat/Km: 53.7 µM⁻¹ s⁻¹
[32]
  kcat/Km: 0.2 µM⁻¹ s⁻¹
[33]
  kcat/Km: 68.4 µM⁻¹ s⁻¹
[34]
  kcat/Km: 98.3 µM⁻¹ s⁻¹
[35]
  kcat/Km: 4.74 µM⁻¹ s⁻¹
[36]
  kcat/Km: 64.7 µM⁻¹ s⁻¹
[37]
  kcat/Km: 12.1 µM⁻¹ s⁻¹
[38]
  kcat/Km: 48.1 µM⁻¹ s⁻¹
